Source: ChEMBL document CHEMBL1153293, “Discovery and optimization of piperidyl benzamide derivatives as a novel class of 11beta-HSD1 inhibitors” (Bioorg Med Chem Lett, 2009)

Legend:
[1] = system: HeLa; assay: Cytotoxicity against human HeLa cells; assay type: functional, cell-based
[2] = Metabolic stability in human liver microsome assessed as compound remaining after 30 mins; assay type: ADME; conditions: liver microsomes, read-out: Stability
[3] = Metabolic stability in rat liver microsome assessed as compound remaining after 30 mins; assay type: ADME; conditions: liver microsomes, read-out: Stability
[4] = target: T1, Nuclear receptor subfamily 1 group I member 2 (Homo sapiens, UniProt O75469); assay: Activity at human PXR receptor transfected in human HepG2 cells assessed as receptor activation at 2 uM by luciferase based reporter gene assay relative to rifampin; assay type: cell-based; conditions: hepg2, 2 µM
T1 sequence (O75469 whole entry): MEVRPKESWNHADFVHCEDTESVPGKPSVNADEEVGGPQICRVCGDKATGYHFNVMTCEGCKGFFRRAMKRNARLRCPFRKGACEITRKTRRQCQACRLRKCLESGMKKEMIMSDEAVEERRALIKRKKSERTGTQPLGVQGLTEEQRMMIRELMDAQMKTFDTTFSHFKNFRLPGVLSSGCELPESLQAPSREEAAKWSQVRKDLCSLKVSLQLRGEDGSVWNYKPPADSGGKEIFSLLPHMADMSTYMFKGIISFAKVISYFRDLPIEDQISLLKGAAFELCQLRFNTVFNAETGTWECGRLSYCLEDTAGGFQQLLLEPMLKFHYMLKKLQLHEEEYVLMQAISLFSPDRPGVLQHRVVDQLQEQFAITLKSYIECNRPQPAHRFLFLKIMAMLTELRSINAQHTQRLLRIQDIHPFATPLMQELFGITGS
How it was run: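 HepG2 cells transfected with human PXR cDNA and a luciferase reporter construct driven by the CYP3A4 gene. Cells were exposed to test article, and luciferase activity was read by chemiluminescence. Rifampin at 10 µM served as the positive control.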

[5] = Oral bioavailability in rat at 2.0 mg/kg; assay type: ADME, organism-based; conditions: in vivo
How it was run: (§1)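 Rats received each compound both iv (0.39, 0.50 or 0.51 mg/kg, depending on compound) and orally at 2.0 mg/kg. Plasma clearance was taken from the iv arm and oral bioavailability (%F) from the po dose.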

[6] = Metabolic stability in human hepatocyte assessed as compound remaining after 90 mins; assay type: ADME, cell-based; conditions: hepatocytes, read-out: Stability
[7] = Metabolic stability in rat hepatocyte assessed as compound remaining after 90 mins; assay type: ADME, cell-based; conditions: hepatocytes, read-out: Stability
[8] = Clearance in rat at 0.39 mg/kg, iv; assay type: ADME, organism-based; set-up: dose 0.39 mg/kg, route intravenous; conditions: in vivo; how it was run: as §1
[9] = Fraction unbound in human plasma; assay type: ADME, cell-free
How it was run: (§2)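 Unbound fraction (fu) in plasma was measured with a 4 h ultracentrifugation protocol, with samples analyzed by mass spectrometry.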

[10] = Fraction unbound in rat plasma; assay type: ADME, cell-free; how it was run: as §2
[11] = Clearance in rat at 0.50 mg/kg, iv; assay type: ADME, organism-based; set-up: dose 0.5 mg/kg, route intravenous; conditions: in vivo, 0.5 mg/kg; how it was run: as §1
[12] = Clearance in rat at 0.51 mg/kg, iv; assay type: ADME, organism-based; set-up: dose 0.51 mg/kg, route intravenous; conditions: in vivo; how it was run: as §1
[13] = target: T2, 11-beta-hydroxysteroid dehydrogenase 1 (Homo sapiens, UniProt P28845); assay: Inhibition of human recombinant 11beta-HSD1 expressed in baculovirus system by scintillation proximity assay
[14] = target: T2, 11-beta-hydroxysteroid dehydrogenase 1; assay: Inhibition of human recombinant 11beta-HSD1 expressed HEK293 cells by scintillation proximity assay; assay type: cell-based
[15] = target: T2, 11-beta-hydroxysteroid dehydrogenase 1; assay: Inhibition of human recombinant 11beta-HSD1 expressed HEK293 cells by scintillation proximity assay in presence of human serum albumin; assay type: cell-based

T2 sequence (P28845 whole entry): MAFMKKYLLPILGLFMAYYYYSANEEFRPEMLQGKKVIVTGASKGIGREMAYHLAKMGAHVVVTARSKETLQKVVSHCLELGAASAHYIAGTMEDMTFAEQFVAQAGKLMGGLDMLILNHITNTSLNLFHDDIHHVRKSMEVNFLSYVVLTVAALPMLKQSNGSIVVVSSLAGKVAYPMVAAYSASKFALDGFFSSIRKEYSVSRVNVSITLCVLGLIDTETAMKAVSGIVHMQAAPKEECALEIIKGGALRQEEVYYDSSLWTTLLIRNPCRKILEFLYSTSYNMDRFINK

SMILES | IC50 [1] | remaining at 0.5 h [2] | remaining at 0.5 h [3] | Activity [4] | also measured
C[C@](O)(c1ccc(C(=O)N(C2CC2)[C@H]2CC[C@H](c3cccnc3)CC2)cc1)C(F)(F)F | 2.5 µM | – | – | – | –
CC(C)(C[C@H]1CC[C@H](N(C(=O)c2ccc([C@](C)(O)C(F)(F)F)cc2)C2CC2)CC1)C(N)=O | > 10 µM | > 90% | > 90% | 4% | bioavailability [5]: 32%; remaining at 1.5 h [6]: 84%; remaining at 1.5 h [7]: 10%; clearance [8]: 21.7 mL/min/kg
C[C@@](O)(c1ccc(C(=O)N(C2CC2)[C@H]2CC[C@@H](CCC(N)=O)CC2)cc1)C(F)(F)F | > 10 µM | > 90% | 72% | 100% | –
C[C@](O)(c1ccc(C(=O)N(C2CC2)C2CCN(CC3(C#N)CC3)CC2)cc1)C(F)(F)F | > 10 µM | 86% | 28% | 3% | –
CC(C)(C#N)C[C@H]1CC[C@H](N(C(=O)c2ccc([C@](C)(O)C(F)(F)F)cc2)C2CC2)CC1 | – | > 90% | 77% | 60% | –
C[C@@](O)(c1ccc(C(=O)N(C2CC2)[C@H]2CC[C@@H](CC#N)CC2)cc1)C(F)(F)F | – | 70% | 5% | 74% | –
C[C@](O)(c1ccc(C(=O)N(C2CC2)C2CCN(CC3(C(N)=O)CC3)CC2)cc1)C(F)(F)F | > 10 µM | > 90% | 86% | 4% | bioavailability [5]: 69%; remaining at 1.5 h [6]: > 90%; remaining at 1.5 h [7]: 69%; fraction unbound [9]: 0.48; fraction unbound [10]: 0.2; clearance [11]: 14.8 mL/min/kg
C[C@](O)(c1ccc(C(=O)N(C2CC2)[C@H]2CC[C@H](CC3(C(N)=O)CC3)CC2)cc1)C(F)(F)F | 8 µM | > 90% | > 90% | 6.5% | remaining at 1.5 h [6]: > 90%; remaining at 1.5 h [7]: 73%; fraction unbound [9]: 0.12; fraction unbound [10]: 0.048
C[C@@](O)(c1ccc(C(=O)N(C2CC2)[C@H]2CC[C@H](CCC(N)=O)CC2)cc1)C(F)(F)F | > 10 µM | > 90% | > 90% | 5% | clearance [12]: 50 mL/min/kg; bioavailability [5]: 22%; remaining at 1.5 h [6]: 32%; remaining at 1.5 h [7]: < 5%
C[C@@](O)(c1ccc(C(=O)N(C2CC2)[C@H]2CC[C@H](CC#N)CC2)cc1)C(F)(F)F | – | > 90% | 73% | 75% | –
C[C@](O)(c1ccc(C(=O)N(C2CC2)[C@H]2CC[C@@H](CCC#N)CC2)cc1)C(F)(F)F | > 10 µM | 64% | < 5% | 56% | IC50 [13]: 0.0028 µM; IC50 [14]: 0.01 µM; IC50 [15]: 0.13 µM
C[C@](O)(c1ccc(C(=O)N(C2CC2)[C@H]2CC[C@H](CC3(C#N)CC3)CC2)cc1)C(F)(F)F | 4 µM | > 90% | > 90% | 60% | –
C[C@](O)(c1ccc(C(=O)N(C2CCC(CC(N)=O)CC2)C2CC2)cc1)C(F)(F)F (mixture of isomers) | – | – | – | 1% | –
C[C@](O)(c1ccc(C(=O)N(C2CC2)[C@H]2CC[C@H](CCC#N)CC2)cc1)C(F)(F)F | > 10 µM | > 90% | – | 30% | –
